Experimental data: article PMC6753381 (Cell reports, 2019)
Entries after “also recorded” stand apart in the source; their conditions may differ. Counter-ions that a name gives are not always drawn. Blank lines part the entries; values can stand above or below the molecule they belong to.

What was measured:
[1] = tested on: Ca45 2+ uptake in 3T3-L1 adipocytes; experiment: Ca45 2+ uptake assay in 3T3-L1 adipocytes; format: cell-based, mouse; details: differentiated 3T3-L1 adipocytes, 3 min, pH 7.4, 37°C; ISO 100 nM
In short: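 Differentiated adipocytes were washed twice, 15 min apart, at 37°C in 150 mM NaCl, 5 mM KCl, 2 mM CaCl2 and 10 mM HEPES, pH 7.4. They were then incubated 3 min in Ca-free buffer with 2 μCi 45Ca2+, peptide at several concentrations and isoproterenol 100 nM. Stop with ice-cold Ca-free buffer containing 2 mM EGTA and 1 mM LaCl3, then three washes. Lysis in 0.1% Triton X-100; scintillation counting, cpm/well.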

3T3-L1 adipocytes = experiment: Lipolysis; format: cell-based, mouse; details: 1 h pretreatment, ISO 50 nM, no TLQP-21
In short: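 Adipocytes serum-starved 3 h in KRH buffer (HEPES 10 mM, CaCl2 2.2 mM, glucose 5.4 mM) with 1% fatty-acid-free BSA, then treated in KRH with 4% BSA. Inhibitors given as 1 h pretreatment (SKF-96365 dose series; AnC0A4 or KN-62 1 μM) before isoproterenol 50 nM. Medium heat-inactivated 60°C for 20 min. Free glycerol read colorimetrically at 540 nm, normalized to Bradford protein, fold over control.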

[Ca2+]i in 3T3-L1 cells = Fluo-4 intracellular calcium in 3T3-L1 cells; format: cell-based, mouse; details: SKF-96365 20 μM; for effect of inhibitor on TLQP-21-induced [Ca2+]i increase: TLQP-21 10 μM
In short: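 Cells plated at 60% confluency on collagen-coated slides. Next day, loaded 30 min in HBSS with 2.5 μM Fluo-4 AM, washed 30 min, imaged live at 20X every second for 3 min. Agents added at 30 s; HBSS negative, ionomycin and UTP positive controls. Per-cell AUC over first 60 s, background-subtracted, basal-normalized, control-normalized, scaled 0–1; 8–50 cells, 2 experiments.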

[2] = biological target: T1, m*C3aR1 (murinized hC3aR1) (Homo sapiens, UniProt Q16581, C420S/L413V/S400L/V103I/V419M); experiment: Tango β-arrestin recruitment assay, murinized hC3aR1; format: cell-based; details: ratio of EC50 hC3aR1 / m*C3aR1
T1 sequence (Q16581 1-482 V103I/S400L/L413V/V419M/C420S): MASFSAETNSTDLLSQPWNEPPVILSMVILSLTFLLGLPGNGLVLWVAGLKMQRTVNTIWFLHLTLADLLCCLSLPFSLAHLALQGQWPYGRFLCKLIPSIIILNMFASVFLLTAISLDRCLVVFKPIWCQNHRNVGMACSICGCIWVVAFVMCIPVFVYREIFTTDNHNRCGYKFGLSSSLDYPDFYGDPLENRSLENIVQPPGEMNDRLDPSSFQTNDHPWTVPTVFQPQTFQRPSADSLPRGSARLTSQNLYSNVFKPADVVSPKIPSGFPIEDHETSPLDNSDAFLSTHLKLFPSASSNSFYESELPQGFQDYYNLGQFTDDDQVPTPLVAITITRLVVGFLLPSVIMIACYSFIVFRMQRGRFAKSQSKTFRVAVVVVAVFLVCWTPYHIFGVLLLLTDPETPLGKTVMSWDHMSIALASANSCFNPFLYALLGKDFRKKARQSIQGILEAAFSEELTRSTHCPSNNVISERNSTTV

[3] = tested on: C3aR1 R161A, R340A and D417A mutants; details: R340A, and D417A mutations, ref Sun et al., 1999; cited from earlier work
C3aR1 = details: cited from earlier work

Molecule: CC(C)NCC(O)c1ccc(O)c(O)c1 (centres unmarked) [ISO, Isoproterenol hydrochloride]
- Ca45 2+ uptake from the medium [1]: did not increase Ca45^2+ uptake under our experimental conditions and did not potentiate TLQP-21-mediated effects; also recorded: does not modify TLQP-21-induced Ca45^2+ uptake from the medium

Molecule: CN([C@@H](Cc1ccc(OS(=O)(=O)c2cccc3cnccc23)cc1)C(=O)N1CCN(c2ccccc2)CC1)S(=O)(=O)c1cccc2cnccc12 [KN-62]
- effect of inhibitor on basal or ISO-induced lipolysis (3T3-L1 adipocytes): without affecting basal or ISO-induced lipolysis per se

Molecule: NC(N)=NCCC[C@H](NC(=O)COCC(c1ccccc1)c1ccccc1)C(=O)O [SB290157]
- effect of inhibitor on TLQP-21-induced [Ca2+]i increase ([Ca2+]i in 3T3-L1 cells): antagonized TLQP-21-mediated calcium influx; also recorded: this effect is antagonized by the C3aR1 antagonist SB290157

Molecule: COc1ccc(CCCOC(Cn2ccnc2)c2ccc(OC)cc2)cc1 (centres unmarked) [SKF-96365]
- basal fluorescence (Fluo-4) ([Ca2+]i in 3T3-L1 cells): mild SKF-96365-induced elevation of basal fluorescence
- effect of inhibitor on TLQP-21-induced [Ca2+]i increase ([Ca2+]i in 3T3-L1 cells): TLQP-21-induced increase in [Ca^2+]i, measured by Fluo-4 fluorescence, is blocked; also recorded: blocked the TLQP-21-induced increase in [Ca^2+]i
- effect of inhibitor on basal or ISO-induced lipolysis (3T3-L1 adipocytes): without affecting basal or ISO-induced lipolysis

Molecule: C3a63–77: C3aR1 agonist C3a63–77 (LRRQHARASHLGLAR; C3a anaphylatoxin; UniProt P01024 734-748, looked up, fragment)
- increase in β-arrestin potency at m*C3aR1 versus hC3aR1 [2]: 8.5 fold

- increase in β-arrestin potency at m*C3aR1 versus hC3aR1 [2]: 8.5 fold
Molecule: C3a: 77-amino-acid, full-length C3a; in b45 apparently the C3a63–77 peptide
- C3a binding affinity to C3aR1 mutants [3]: complete loss of C3a binding affinity to C3aR1

Molecule: HFHHALPPAR
- biological activity of modified or truncated peptides (C3aR1; ref Cero et al., 2014): only retained minimal biological activity

Molecule: RRRHFHHALPPAR
- biological activity of truncated peptide (C3aR1; ref Rivolta et al., 2017): retains full biological activity
